# A selection: hits, their analogues and other compounds. The true share with any hit is near 3.1%.
# Calb FLC: C. albicans growth modulation with fluconazole. C. albicans CaCi-2 (fluconazole-resistant clinical isolate) + fluconazole, Alamar Blue growth, 48 h. growth inhibition, % (no concentration beside the values). 300,000 compounds, 0.57% hits. AID 1979;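 active means growth inhibition above about 58% in most replicates, limit read from the data, passing the limit was not always enough; inconclusive means exactly half the replicates above a set limit; inactive means most replicates below a set limit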;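 further: all wells also contain fluconazole at 8 µg/ml as a sub-toxic cotreatment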
# Bfl-1 A1 inh: inhibitors of the anti-apoptotic protein A1, read as caspase activation; MEF A1-2A-BIM cells, Caspase-Glo 3/7 luminescence, 3 h; percent of clofoctol response, vehicle zero; caspase activation, % (concentration not given with the values); AID 2462; 330,000 compounds, 0.066% hits;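 active means over half of replicate activation scores above 10%, or exactly half above 10 with the replicate mean above 10; inconclusive means replicate mean below 10 yet half the replicates above 10; inactive means over half of replicates below 10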
# T cruzi inh: blocks replication of Trypanosoma cruzi. T. cruzi beta-gal in NIH3T3, luminescence, 90 h. inhibition, % (no concentration beside the values). 300,000 compounds, 1.4% hits. AID 1885;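 active means mean inhibition across valid replicates above about 55%, limit read from the data; inconclusive means mean below that limit but half or more replicates reach it; inactive means mean below it, under half of replicates reach it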;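 further: signal also drops with host cell toxicity which is not excluded here; higher percent means less beta-gal luminescence so fewer parasites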
#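 System – NIH/3T3 host cells with β-galactosidase reporter T. cruzi · Doses – single 50 nL compound addition per well in DMSO · Reagent – 5000 T. cruzi trypomastigotes/well · Medium – Low-serum DMEM with 2% FBS · Timing – ≥90 h infection period, 3 h prior cell attachment · Evaluation – parasite load inhibition, % · Technique – GalScreen luminescence, 60 min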
# TAG inh: reduces triacylglycerol accumulation in H9c2 cells. inhibition, % at 12.5 µM. 230,000 compounds, 0.66% hits. Nile Red lipid (TAG) fluorescence; cells loaded with 200 µM oleic acid;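 active means pattern-corrected inhibition of lipid staining of at least 50% with the nuclear-stain viability signal not falling by more than 50%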
# Beta apoptosis: beta cell apoptosis inhibition; INS-1E cytokine-induced death, ATP luminescence, 48 h; percent of positive-control rescue, neutral wells zero; protection from apoptosis, % (concentration not given with the values); 300,000 compounds, 0.8% hits; AID 435005;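 active means Every replicate reaches about 75%, or at least half do and their mean reaches it too, limit read from the data; inconclusive means At least half of replicates reach the limit but their mean does not; inactive means Under half of replicates reach the limit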;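 further: higher means more ATP so stronger rescue from cytokine killing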
# CSC inhib: cancer stem cell inhibition. 300,000 compounds, 1.1% hits. AID 2717. inhibition, % at 7.5 µM. cancer stem cell-like cells viability, luminescence; in the data active means inhibition above about 75%; inconclusive means no clear call, values can overlap the other calls; tested in HMLE shEcad cells
# Numbers stand for hits; - = inactive; ? = inconclusive; . = not tested or not shown.
SMILES,Calb FLC,Bfl-1 A1 inh,T cruzi inh,TAG inh,Beta apoptosis,CSC inhib
Cc1c(C)n(-c2ccccc2)c2ncnc(NCCN(C)C)c12,-,?,-,.,-,-
CCCCN1CC(=O)N2[C@H]3c4cc(Cl)ccc4OC[C@@H]3[C@H](c3ccccc3)[C@]2(C)C1=O,.,-,.,-,-,-
C=CCC1(CC=C)CCCN1C(=O)c1cc(COc2ccc(C)nc2)on1,-,-,?,.,105,-
O=C(c1ccccc1)c1ccc(Cn2cc(CCCO)nn2)cc1,-,-,-,-,-,-
CCOc1ccc(NC(=O)NNC(=O)c2cc3ccccc3cc2O)cc1,85.5,-,-,-,-,-
NNc1nc(-c2ccccc2)cc(-c2ccccc2O)n1,?,-,-,.,79.1,-
Cc1cccnc1NC(=O)c1cccc(S(=O)(=O)N2CCCc3ccccc32)c1,-,-,-,-,-,.
CC1CC(C)CN(CCCNC(=O)CCC(=O)N2CC(C)Oc3ccccc32)C1 (stereo not given),-,.,-,-,-,.
Cc1cc(C)cc(N=Cc2c(O)c3ccccc3oc2=O)c1,-,10.3,-,-,-,-
CCOC(=O)N1CCC(=NNc2nc3ccccc3s2)CC1,?,-,-,-,-,-
CCCCOc1cccc(C(=O)NC(=S)Nc2cccnc2)c1,-,-,-,-,-,-
O=[N+]([O-])c1nn(-c2ccccc2)n(O)c1=NCCc1ccccc1,-,-,58,.,-,-
Nc1c(N(CCC2=CCCCC2)C(=O)c2ccco2)c(=O)[nH]c(=O)n1Cc1ccccc1,-,-,-,-,-,-
CC(CCc1ccccc1)NC(=O)CCNS(=O)(=O)c1ccccc1C(F)(F)F (stereo not given),.,-,.,-,-,.
Cc1ccc(C)c(NC(=O)NNC(=O)c2cc3ccccc3cc2O)c1,-,-,-,-,-,-
Cc1cc(C)c2c(C)[nH]nc2n1,-,-,-,-,162,-
CCC/C(=C1/c2ccccc2C(=O)N1c1ccccc1)c1ccc2c(c1)OCCO2,.,-,.,-,-,89
Cc1ccc(S(=O)(=O)N2CCC(C(=O)N/N=C/c3cccn3C)CC2)cc1,.,-,.,-,-,-
Cc1cccc(NC(=O)c2nc[nH]c2C(=O)NCCN(CCNC(=O)c2[nH]cnc2C(=O)Nc2cccc(C)c2)CCNC(=O)c2[nH]cnc2C(=O)Nc2cccc(C)c2)c1,.,-,.,.,-,-
CCN(CC)S(=O)(=O)c1ccc(N/N=C(\C)c2ccc(OC)cc2O)nc1,91,-,-,-,97,-
Cc1ccc2nc(Cl)c3cc(C(=O)N(CCN(C)C)Cc4ccco4)sc3c2c1,-,-,56,.,-,93
CCCNC(=O)C(Cc1cccc(C#N)c1)NC(=O)c1ccc(C#N)cc1 (stereo not given),.,-,.,-,-,-
Clc1ccc(SCc2cc(N3CCOCC3)nc(-c3ccccn3)n2)cc1,-,-,60.4,-,98.9,-
COc1cc(C(=O)NCC(=O)N/N=C/c2ccccn2)cc(OC)c1OC,-,-,-,-,-,-
CSc1ccccc1OCc1cc(C(=O)N2CCc3c(Cl)cccc3C2)no1,-,-,-,.,79,-
SMILES,Calb FLC,Bfl-1 A1 inh,T cruzi inh,TAG inh,Beta apoptosis,CSC inhib
Cc1ccc(Cl)cc1NC(=O)c1ccc(Cn2cc(Cl)cn2)cc1,-,-,-,.,-,100
N#Cc1cc2ccccc2nc1SCC(=O)Nc1ccc(S(=O)(=O)N2CCCC2)cc1,-,-,56,.,-,-
CC1(C)CC(=O)C2=C(C1)c1c(ccc3ccccc13)NC2c1cc([N+](=O)[O-])cc([N+](=O)[O-])c1O (stereo not given),111,-,-,.,-,-
CCOC(=O)c1ccc(Nc2cnc3ccccc3n2)cc1,-,-,-,-,-,-
Cc1c(Cl)cccc1NC(=O)CN1CCC(C(O)(c2ccccc2)c2ccccc2)CC1,-,-,62,.,-,-
Cc1cccc(NC(=O)c2ccc(COc3ccccc3)o2)n1,-,-,-,-,-,-
COc1cccc(NC(=O)c2nc(S(C)(=O)=O)ncc2Cl)c1,-,-,-,.,-,112.9

# High-throughput results as filed in PubChem.
